Measured values reported in ChEMBL document CHEMBL4715838, “Novel diosgenin derivatives containing 1,3,4-oxadiazole/thiadiazole moieties as potential antitumor agents: Design, synthesis and cytotoxic evaluation” (Eur J Med Chem, 2020).
Activity calls are given as the source filed them. The rule behind the calls is not given here.

Key:
[1] = system: A549; experiment: Induction of apoptosis in human A549 cells assessed as cell shrinkage at 30 uM measured after 48 hrs by phase contrast microscopic analysis; assay type: functional, cell-based
Procedure, shortened: (§1)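 A549 seeded at 2×10^5 cells/well and allowed to settle 24 h. Then exposed 48 h to test compound (15 or 30 μM) or diosgenin (30 μM); controls received 0.1% DMSO. Cell shape examined by phase contrast microscopy.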

[2] = system: HepG2; experiment: Cytotoxicity against human HepG2 cells assessed as reduction in cell viability measured after 48 hrs by MTT assay; assay type: functional, cell-based; details: HepG2, 48 h
Procedure, shortened: (§2)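 Cells in DMEM with 10% FBS, penicillin/streptomycin, 37 °C, 5% CO2. Seeded at 5×10^3 per well directly into medium holding graded concentrations of sample and incubated 48 h. MTT (5 mg/mL in PBS) added for 4 h, medium replaced with DMSO, absorbance read at 492 nm. IC50 taken as the concentration giving 50% inhibition of proliferation; three replicates, means ± SD.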

[3] = system: A549; experiment: Cytotoxicity against human A549 cells assessed as reduction in cell viability measured after 48 hrs by MTT assay; assay type: functional, cell-based; details: A549, 48 h; procedure, shortened: as §2
[4] = system: MCF7; experiment: Cytotoxicity against human MCF7 cells assessed as reduction in cell viability measured after 48 hrs by MTT assay; assay type: functional, cell-based; details: MCF7, 48 h; procedure, shortened: as §2
[5] = system: HCT-116; experiment: Cytotoxicity against human HCT-116 cells assessed as reduction in cell viability measured after 48 hrs by MTT assay; assay type: functional, cell-based; details: HCT-116, 48 h; procedure, shortened: as §2
[6] = system: GES1; experiment: Cytotoxicity against human GES1 cells assessed as reduction in cell viability measured after 48 hrs by MTT assay; assay type: cell-based; details: GES1, 48 h; procedure, shortened: as §2
[7] = system: A549; experiment: Induction of apoptosis in human A549 cells assessed as cell rounding at 30 uM measured after 48 hrs by phase contrast microscopic analysis; assay type: functional, cell-based; procedure, shortened: as §1
[8] = system: A549; experiment: Induction of apoptosis in human A549 cells assessed as membrane blebbing at 30 uM measured after 48 hrs by phase contrast microscopic analysis; assay type: functional, cell-based; procedure, shortened: as §1
[9] = system: A549; experiment: Induction of apoptosis in human A549 cells assessed as formation of apoptotic bodies at 30 uM measured after 48 hrs by phase contrast microscopic analysis; assay type: functional, cell-based; procedure, shortened: as §1
[10] = system: A549; experiment: Induction of apoptosis in human A549 cells assessed as early apoptotic cells at 15 uM after 48 hrs by AnnexinV-FITC/propidium iodide staining based flow cytometry analysis (reference value: 0.5 to 2.3 %); assay type: functional
[11] = system: A549; experiment: Induction of apoptosis in human A549 cells assessed as late apoptotic cells at 15 uM after 48 hrs by AnnexinV-FITC/propidium iodide staining based flow cytometry analysis (reference value: 1 to 3.1 %); assay type: functional
[12] = system: A549; experiment: Induction of apoptosis in human A549 cells assessed as early apoptotic cells at 30 uM after 48 hrs by AnnexinV-FITC/propidium iodide staining based flow cytometry analysis (reference value: 0.5 to 2.3 %); assay type: functional
[13] = system: A549; experiment: Induction of apoptosis in human A549 cells assessed as late apoptotic cells at 30 uM after 48 hrs by AnnexinV-FITC/propidium iodide staining based flow cytometry analysis (reference value: 1 to 3.1 %); assay type: functional
[14] = system: A549; experiment: Induction of apoptosis in human A549 cells assessed as increase in cleaved caspase 3 expression at 15 to 30 uM by Western blot analysis; assay type: functional, cell-based; details: dose 15-30 µM
Procedure, shortened: (§3)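 A549 treated with compound (0, 7.5, 15, 30 μM) or diosgenin (0, 15, 30 μM), lysed in RIPA and boiled 10 min. 30 μg protein run on 10% SDS-PAGE, blotted to nitrocellulose, blocked in 5% BSA. Primary antibodies used at 1:1000, HRP secondary at 1:5000 for 2 h, ECL detection. β-actin served as loading control.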

[15] = system: A549; experiment: Induction of apoptosis in human A549 cells assessed as increase in cleaved caspase 9 expression at 15 to 30 uM by Western blot analysis; assay type: functional, cell-based; details: dose 15-30 µM; procedure, shortened: as §3
[16] = system: A549; experiment: Induction of apoptosis in human A549 cells assessed as increase in cleaved PARP expression at 15 to 30 uM by Western blot analysis; assay type: functional, cell-based; details: dose 15-30 µM; procedure, shortened: as §3
[17] = system: HepG2; experiment: Potency index, ratio of diosgenin IC50 to test compound IC50 for cytotoxicity against human HepG2 cells assessed as reduction in cell viability; assay type: functional

SMILES	IC50 [2]	IC50 [3]	IC50 [4]	IC50 [5]	IC50 [6]	other results
C[C@@H]1CC[C@@]2(OC1)O[C@H]1C[C@H]3[C@@H]4CC=C5C[C@@H](O)CC[C@]5(C)[C@H]4CC[C@]3(C)[C@H]1[C@@H]2C [DISOGENIN]	33.9 µM	26.4 µM	23.9 µM	49.1 µM	101 µM	Activity [1]: inactive; Activity [7]: inactive; Activity [8]: inactive; Activity [9]: inactive; Activity [10]: 2.3%; Activity [11]: 3.1%; Activity [12]: 2.5%; Activity [13]: 2%; Activity [14]: inactive; Activity [15]: inactive; Activity [16]: inactive
CC(=O)O[C@H]1CC[C@@]2(C)C(=CC[C@H]3[C@@H]4C[C@@H]5O[C@H](CC[C@H](C)c6nnc(-c7cccc8ccccc78)o6)[C@@H](C)[C@@H]5[C@@]4(C)CC[C@@H]32)C1	–	–	–	–	70.1 µM	–
CC(=O)O[C@H]1CC[C@@]2(C)C(=CC[C@H]3[C@@H]4C[C@@H]5O[C@H](CC[C@@H](C)c6nnc(-c7cccnc7)o6)[C@@H](C)[C@@H]5[C@@]4(C)CC[C@@H]32)C1	82.6 µM	33.5 µM	> 100 µM	72.5 µM	62.4 µM	–
CC(=O)O[C@H]1CC[C@@]2(C)C(=CC[C@H]3[C@@H]4C[C@@H]5O[C@H](CC[C@H](C)c6nnc(-c7cccc8ccccc78)s6)[C@@H](C)[C@@H]5[C@@]4(C)CC[C@@H]32)C1	–	> 100 µM	–	> 100 µM	–	–
CC(=O)O[C@H]1CC[C@@]2(C)C(=CC[C@H]3[C@@H]4C[C@@H]5O[C@H](CC[C@@H](C)c6nnc(C)o6)[C@@H](C)[C@@H]5[C@@]4(C)CC[C@@H]32)C1	57.6 µM	34.4 µM	44.8 µM	78.8 µM	98.2 µM	–
C[C@H]1[C@H]2[C@H](C[C@H]3[C@@H]4CC=C5C[C@@H](O)CC[C@]5(C)[C@H]4CC[C@]23C)O[C@@H]1CC[C@H](C)c1nnc(-c2cccc3ccccc23)o1	29.2 µM	31.3 µM	69.7 µM	> 100 µM	298 µM	–
COc1ccc(-c2nnc([C@H](C)CC[C@H]3O[C@H]4C[C@H]5[C@@H]6CC=C7C[C@@H](O)CC[C@]7(C)[C@H]6CC[C@]5(C)[C@H]4[C@@H]3C)o2)cc1	–	–	–	> 100 µM	–	–
Cc1nnc([C@H](C)CC[C@H]2O[C@H]3C[C@H]4[C@@H]5CC=C6C[C@@H](O)CC[C@]6(C)[C@H]5CC[C@]4(C)[C@H]3[C@@H]2C)s1	33.2 µM	36.7 µM	33.8 µM	48.9 µM	107 µM	–
COc1ccc(-c2nnc([C@H](C)CC[C@H]3O[C@H]4C[C@H]5[C@@H]6CC=C7C[C@@H](O)CC[C@]7(C)[C@H]6CC[C@]5(C)[C@H]4[C@@H]3C)s2)cc1	23.1 µM	16.4 µM	> 100 µM	> 100 µM	209 µM	–
Cc1nnc([C@H](C)CC[C@H]2O[C@H]3C[C@H]4[C@@H]5CC=C6C[C@@H](O)CC[C@]6(C)[C@H]5CC[C@]4(C)[C@H]3[C@@H]2C)o1	34.2 µM	30.4 µM	20.4 µM	51.6 µM	72.8 µM	–
C[C@H]1[C@H]2[C@H](C[C@H]3[C@@H]4CC=C5C[C@@H](O)CC[C@]5(C)[C@H]4CC[C@]23C)O[C@@H]1CC[C@@H](C)c1nnc(-c2cccnc2)s1	8.83 µM	7.68 µM	> 100 µM	51.6 µM	354 µM	–
C[C@H]1[C@H]2[C@H](C[C@H]3[C@@H]4CC=C5C[C@@H](O)CC[C@]5(C)[C@H]4CC[C@]23C)O[C@@H]1CC[C@@H](C)c1nnc(-c2ccccc2)o1	39.5 µM	64.2 µM	53 µM	> 100 µM	120 µM	–
CC(=O)O[C@H]1CC[C@@]2(C)C(=CC[C@H]3[C@@H]4C[C@@H]5O[C@H](CC[C@@H](C)c6nnc(-c7ccccc7)o6)[C@@H](C)[C@@H]5[C@@]4(C)CC[C@@H]32)C1	63.2 µM	84.5 µM	> 100 µM	> 100 µM	82.3 µM	–
C[C@H]1[C@H]2[C@H](C[C@H]3[C@@H]4CC=C5C[C@@H](O)CC[C@]5(C)[C@H]4CC[C@]23C)O[C@@H]1CC[C@@H](C)c1nnc(-c2ccccc2)s1	32.1 µM	15 µM	27.4 µM	48.9 µM	527 µM	Ratio IC50 [17]: 1.05
C[C@H]1[C@H]2[C@H](C[C@H]3[C@@H]4CC=C5C[C@@H](O)CC[C@]5(C)[C@H]4CC[C@]23C)O[C@@H]1CC[C@@H](C)c1nnc(-c2cccnc2)o1	> 100 µM	98.1 µM	> 100 µM	> 100 µM	199 µM	–
C[C@H]1[C@H]2[C@H](C[C@H]3[C@@H]4CC=C5C[C@@H](O)CC[C@]5(C)[C@H]4CC[C@]23C)O[C@@H]1CC[C@H](C)c1nnc(-c2cccc3ccccc23)s1	32.9 µM	18.3 µM	63.8 µM	46.6 µM	201 µM	Ratio IC50 [17]: 1.02
CC(=O)O[C@H]1CC[C@@]2(C)C(=CC[C@H]3[C@@H]4C[C@@H]5O[C@H](CC[C@@H](C)c6nnc(C)s6)[C@@H](C)[C@@H]5[C@@]4(C)CC[C@@H]32)C1	34.2 µM	40.3 µM	47.7 µM	> 100 µM	75.8 µM	–
CO[C@@]12[C@H](COC(N)=O)C3=C(C(=O)C(C)=C(N)C3=O)N1C[C@@H]1N[C@@H]12 [MITOMYCIN]	32.6 µM	11 µM	16.7 µM	11 µM	21.1 µM	–
COc1ccc(-c2nnc([C@H](C)CC[C@H]3O[C@H]4C[C@H]5[C@@H]6CC=C7C[C@@H](OC(C)=O)CC[C@]7(C)[C@H]6CC[C@]5(C)[C@H]4[C@@H]3C)o2)cc1	–	–	–	–	151 µM	–
